Most compounds without a hit are left out; they make up all but 3.3% or so of the library.
Myeloid diff 2 – induction of myeloid progenitor differentiation, primary screen, cell-based, flow cytometry, MLPCN library; ER-HoxA9 myeloid progenitors, lysozyme-GFP differentiation; calls only at 10 µM; 1% of 360,000 active; AID 624256, 2012;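 active = normalized GFP-positive differentiation at or above the plate's own cutoff, the solvent-only control mean plus 3 SD; inconclusive = no clear call, values can overlap the other calls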;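 also: cells exposed to compound for four days before flow analysis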
ATG4B inh – ATG4B protease inhibitors, primary screen, biochemical, fluorescence, uHTS. Cysteine protease ATG4B (Homo sapiens), Q9Y4P1. ATG4B cleavage of LC3-PLA2, NBD-HPC fluorescence, 1 h. inhibition, % at 8.33 µM. 0.51% of 340,000 active. AID 504462, 2011; in the data active = inhibition above about 40%
Arrestin-AP2 inh – inhibitors of beta-arrestin/AP2 binding, primary screen, biochemical, GPCR trafficking, flow cytometry; FITC-arrestin peptide / GST-AP2 beads; AP2 beta2 appendage carries R879A mutation; 0.31% of 340,000 active; inhibition, % at 10 µM; AID 504490, 2011;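 active = inhibition above a set limit, near 3 SD of compounds lacking own fluorescence, cut at about 54% in these data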
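System: GST-tagged AP2 beta2-adaptin appendage (R879A) on 4 µm glutathione beads / Reagent: FITC-arrestin peptide, 50 nM / Detection: HyperCyt-sampled flow cytometry, FL1 channel, ex 488/em 535 nm / Timing: 12 min plus 1 h, RT / Buffer or medium: PBS plus Tween 20 (0.05%) and BSA (0.1%)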
Granule exo inh – LAMP-1 surface exposure blockers, TALL-104 cells – cell-based, flow cytometry, MLPCN library, primary screen; TALL-104 LAMP-1 surface exposure; cells stimulated with thapsigargin and PMA; inhibition, % at 10 µM; 0.66% of 360,000 active; AID 651702, 2012;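 active = inhibition above about 55%, limit read from the data; inconclusive = no clear call, values can overlap the other calls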
ABCB6 inh MLPCN – ABCB6 transporter inhibitors, primary screen, K562-ABCB6 cells, flow cytometry, MLPCN library | K562-ABCB6 porphyrin accumulation, 1 h; active compounds read low | fluorescence ratio to DMSO, % at 10 µM | 0.19% of 360,000 active;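 active = fluorescence ratio to DMSO below 75%, the collection mean minus 3 SD; inconclusive = too few cells collected in the well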;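 also: signal is porphyrin accumulated inside mitochondria; lower ratio means ABCB6 inhibition with less porphyrin fluorescence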
NRP1-CendR mod – modulators of CendR peptide binding to NRP-1, primary screen, biochemical, fluorescence polarization, uHTS. Neuropilin-1 (Homo sapiens), O14786. FAM-RPARPAR peptide binding to NRP-1. inhibition, % at 25 µM. 0.85% of 360,000 active. AID 602438, 2012;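 active = inhibition or corrected inhibition above about 18%, plus a signal ratio from 0.5 to 1.5, limit read from the data, passing the limit was not always enough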
Target sequence (O14786 whole entry, looked up): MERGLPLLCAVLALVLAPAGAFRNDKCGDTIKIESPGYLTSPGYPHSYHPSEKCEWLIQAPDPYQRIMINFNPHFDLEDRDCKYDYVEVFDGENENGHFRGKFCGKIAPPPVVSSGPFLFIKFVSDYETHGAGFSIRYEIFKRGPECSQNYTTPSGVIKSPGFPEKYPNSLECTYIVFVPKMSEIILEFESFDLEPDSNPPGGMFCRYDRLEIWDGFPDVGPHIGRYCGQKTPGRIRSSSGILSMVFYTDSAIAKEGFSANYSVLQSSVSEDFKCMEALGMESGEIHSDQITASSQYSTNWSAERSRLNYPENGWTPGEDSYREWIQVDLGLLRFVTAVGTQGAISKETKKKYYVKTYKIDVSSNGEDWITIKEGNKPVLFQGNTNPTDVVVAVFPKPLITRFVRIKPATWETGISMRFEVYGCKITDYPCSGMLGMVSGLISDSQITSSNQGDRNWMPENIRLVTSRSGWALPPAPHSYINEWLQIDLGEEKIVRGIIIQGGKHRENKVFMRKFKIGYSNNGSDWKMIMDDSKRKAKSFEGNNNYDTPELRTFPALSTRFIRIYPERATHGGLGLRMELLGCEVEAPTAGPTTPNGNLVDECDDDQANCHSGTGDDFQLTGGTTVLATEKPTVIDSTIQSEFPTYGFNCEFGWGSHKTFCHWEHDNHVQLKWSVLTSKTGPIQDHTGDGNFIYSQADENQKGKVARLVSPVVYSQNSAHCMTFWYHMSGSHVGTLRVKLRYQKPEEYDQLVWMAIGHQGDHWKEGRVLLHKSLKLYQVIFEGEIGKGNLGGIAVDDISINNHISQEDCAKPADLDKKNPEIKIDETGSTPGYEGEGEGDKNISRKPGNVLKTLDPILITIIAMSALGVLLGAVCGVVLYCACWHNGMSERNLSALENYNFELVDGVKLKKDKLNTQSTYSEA
Exocytosis CP01 – inhibitors of lytic granule exocytosis, confirmation, TALL-104 cells, flow cytometry, Cherry Pick01; shares compounds with Granule exo inh; inhibition, % at 10 µM; 11% of 1,500 active; LAMP-1 externalization; stimulated with PMA plus thapsigargin; in the data active = inhibition above about 60%
Numbers stand for hits.

Results for Cc1cc(C)n(-c2nc(SCCN(C)C)c3c4c(sc3n2)CCCC4)n1 ?
Myeloid diff 2: inactive; ATG4B inh: inactive; Arrestin-AP2 inh: inactive; Granule exo inh: 70.2; ABCB6 inh MLPCN: inactive; NRP1-CendR mod: inactive; Exocytosis CP01: inactive

How did OC(CCN1CCC2CCC(C2)C1)c1ccc(Br)cc1 (centres undefined) do in these assays?
Myeloid diff 2: inactive; ATG4B inh: inactive; Arrestin-AP2 inh: inactive; Granule exo inh: 59; ABCB6 inh MLPCN: inactive; NRP1-CendR mod: inactive; Exocytosis CP01: inactive

How did O=C(NCCc1ccco1)C(=O)NCC1OCCCN1S(=O)(=O)c1cc(F)ccc1F (centres undefined) do in these assays?
Myeloid diff 2: inactive; ATG4B inh: inactive; Arrestin-AP2 inh: inactive; Granule exo inh: inactive; ABCB6 inh MLPCN: inactive; NRP1-CendR mod: inactive

Results for CCC(=O)N(CCC1(c2ccccc2OC)CCOC(C(C)C)C1)Cc1ccco1 (centres undefined) ?
Myeloid diff 2: inactive; ATG4B inh: inactive; Arrestin-AP2 inh: inactive; Granule exo inh: inactive; ABCB6 inh MLPCN: inactive; NRP1-CendR mod: inactive

Results for COc1ccc(C=O)c2[nH]c3c(Cl)ncnc3c12 ?
Myeloid diff 2: inactive; ATG4B inh: inactive; Arrestin-AP2 inh: inactive; Granule exo inh: inactive; ABCB6 inh MLPCN: inactive; NRP1-CendR mod: inactive

Results for COC(=O)c1sc2nc[nH]c(=O)c2c1C ?
Myeloid diff 2: inactive; ATG4B inh: inactive; Arrestin-AP2 inh: inactive; Granule exo inh: inactive; ABCB6 inh MLPCN: inactive; NRP1-CendR mod: inactive

What do the screens show for `CCCCc1c(-c2ccc(OC)c(OC)c2)ncn1CCc1ccccc1OC`?
Myeloid diff 2: inactive; Granule exo inh: inactive; ABCB6 inh MLPCN: inactive; NRP1-CendR mod: inactive

Results for COc1ccc(NC(=O)c2ccco2)cc1NC(=O)c1ccccc1 ?
Myeloid diff 2: inactive; ATG4B inh: inactive; Arrestin-AP2 inh: inactive; Granule exo inh: inactive; ABCB6 inh MLPCN: inactive; NRP1-CendR mod: inactive

What do the screens show for `COc1ccc(CCN2CCCC(CN(C)Cc3cc(Cl)c(O)c(OC)c3)C2)cc1` (centres undefined)?
Myeloid diff 2: inactive; ATG4B inh: inactive; Arrestin-AP2 inh: inactive; Granule exo inh: 55.9; ABCB6 inh MLPCN: inactive; NRP1-CendR mod: inactive; Exocytosis CP01: inactive

What do the screens show for `O=C(Nc1cccnc1)c1ccc(Cl)c(Cl)c1`?
Myeloid diff 2: inactive; ATG4B inh: inactive; Arrestin-AP2 inh: inactive; Granule exo inh: inactive; ABCB6 inh MLPCN: inactive; NRP1-CendR mod: inactive

Results for COc1ccc(OC)c(Nc2nc(-c3ccncc3)nc3ccccc23)c1 ?
Myeloid diff 2: inactive; ATG4B inh: inactive; Arrestin-AP2 inh: inactive; Granule exo inh: 83.2; ABCB6 inh MLPCN: inactive; NRP1-CendR mod: inactive; Exocytosis CP01: inactive

Results for CCOC(=O)C1=C(CCc2ccccc2)NC(=O)NC1c1cccc([N+](=O)[O-])c1 (centres undefined) ?
Myeloid diff 2: inactive; ATG4B inh: inactive; Arrestin-AP2 inh: inactive; Granule exo inh: 94; ABCB6 inh MLPCN: inactive; NRP1-CendR mod: inactive; Exocytosis CP01: inactive

What do the screens show for `C[C@H](c1ccccc1)N1C[C@H](COCc2ccccc2)Oc2cc(N3CC[C@@H](N(C)C)C3)ccc2S1(=O)=O`?
Myeloid diff 2: inactive; Granule exo inh: 61.9; ABCB6 inh MLPCN: inactive; NRP1-CendR mod: inactive; Exocytosis CP01: inactive

What do the screens show for `N=c1sccn1CC(=O)Nc1ccccc1Sc1ccccc1`?
ATG4B inh: inactive; Arrestin-AP2 inh: inactive; Granule exo inh: inactive; ABCB6 inh MLPCN: inactive; NRP1-CendR mod: inactive

Screens: PubChem, several laboratories
